From PubChem BioAssay
Compounds with a hit are over-represented: about 4.1% of the library has one in this group of screens.
KCNK9 inh = blocks the human KCNK9 two-pore domain potassium channel; HEK293 KCNK9, FluxOR thallium flux fluorescence; hits give low values; actives 1.2% (n = 310,000); Q9NPC2; B-score at 10 µM; AID 488922;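 active means ratio B-score over 3 SD below the library mean, with starting fluorescence within 5 SD of its mean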;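 further: negative B-score means less thallium flux so channel inhibition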
hERG rescue = shields human hERG channel from block by proarrhythmic agents. Q12809. CHO-hERG, FluxOR thallium flux, dofetilide IC70 present. activation (rescue from dofetilide block), less the hit threshold, % at 10 µM. actives 0.51% (n = 310,000). AID 1511;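 active means activation above the mean of controls blocked by dofetilide plus 5 SD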;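 further: thallium influx through hERG after potassium depolarization seen as dye fluorescence rise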
Cl transport mod = modulates chloride dependent transport by human KCC2 | Q9H2X9 | KCC2 cells, thallium flux FluoZin-2 fluorescence | B-score of Tl+ flux slope (higher = more flux/activation; lower = inhibition) at 10 µM | actives 2.2% (n = 190,000) | AID 1456;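 active means thallium flux slope and its plate-corrected score both differing from the plate sample mean at a set confidence after two filtering rounds, in either direction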;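 further: slope of fluorescence scaled to starting intensity during 10 to 20 s after thallium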
KCNQ1 act = potentiates or activates the human KCNQ1 potassium channel; P51787; CHO-K1 KCNQ1, thallium flux FluxOR fluorescence; hits give high values; B-score at 10 µM; actives 0.35% (n = 310,000); AID 2648;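 active means fluorescence ratio B-score, a plate-corrected score, at least three library SD, with initial intensity B-score within 5 SD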
Target sequence (P51787 whole entry, looked up): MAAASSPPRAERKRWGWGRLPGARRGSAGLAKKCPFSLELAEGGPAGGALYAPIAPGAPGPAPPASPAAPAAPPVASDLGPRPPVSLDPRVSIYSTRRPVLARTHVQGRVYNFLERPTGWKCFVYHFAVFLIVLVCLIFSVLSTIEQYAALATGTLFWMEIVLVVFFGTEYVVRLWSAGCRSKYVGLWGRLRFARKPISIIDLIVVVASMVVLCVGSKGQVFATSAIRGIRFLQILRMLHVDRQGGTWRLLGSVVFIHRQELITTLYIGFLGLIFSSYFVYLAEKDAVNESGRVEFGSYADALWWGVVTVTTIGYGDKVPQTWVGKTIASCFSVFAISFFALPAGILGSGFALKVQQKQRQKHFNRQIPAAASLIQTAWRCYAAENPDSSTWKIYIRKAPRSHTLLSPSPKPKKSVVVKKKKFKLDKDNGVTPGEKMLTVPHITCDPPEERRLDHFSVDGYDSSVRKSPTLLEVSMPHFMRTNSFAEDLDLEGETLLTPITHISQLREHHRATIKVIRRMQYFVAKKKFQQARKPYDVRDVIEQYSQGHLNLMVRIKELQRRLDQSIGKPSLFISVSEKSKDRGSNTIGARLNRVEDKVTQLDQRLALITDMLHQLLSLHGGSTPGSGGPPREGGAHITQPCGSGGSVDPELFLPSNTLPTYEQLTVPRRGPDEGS
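System: Stable KCNQ1 CHO-K1 line | Incubation: 90 min dye loading and 20 min compound exposure, both at room temperature | Measure: Ratio B score | Medium: Assay buffer for compound exposure, DMSO matched across wells | Compound dosing: Single-concentration screen | Probe or stimulus: K+/Tl+ depolarizing stimulus | Measured by: Kinetic FluxOR fluorescence, 10 s baseline plus 110 s post-stimulus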
KCNQ1 inh = blocks the human KCNQ1 potassium channel; actives 1.3% (n = 310,000); B-score at 10 µM; CHO-K1 KCNQ1, FluxOR thallium flux fluorescence; hits give high values; P51787;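 active means compounds whose thallium flux B-score, printed positive for inhibition, exceeds three library SD while starting fluorescence stays within three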;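 further: channel opened by potassium depolarization with thallium stimulus after 20 min compound exposure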
KCNK3 inh = human KCNK3 channel inhibition, primary screen | CHO-KCNK3 thallium flux, FluxOR fluorescence; hits give low values | B-score at 10 µM | actives 0.84% (n = 340,000);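 active means B-score under library mean minus 4 SD, starting fluorescence ratio at most library mean plus 5 SD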;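 further: more negative B-score means stronger inhibition of thallium flux through KCNK3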
KCNQ1 inh valid = human KCNQ1 channel inhibition, validation assay; shares compounds with KCNQ1 inh; KCNQ1 cell line, FluxOR thallium flux fluorescence; inhibition, % at 10 µM; actives 93% (n = 1,600);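 active means primary screen active, with duplicate mean exceeding buffer control mean plus 3 SD of buffer wells, cut at about 28% in these data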;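 further: 0% = buffer control ratio and 100% = XE991 inhibitor control ratio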
CHO KCNQ1 ctr = KCNQ1 inhibitor counter-screen hit in parental CHO cells; shares compounds with KCNQ1 inh; parental CHO-K1, FluxOR thallium flux fluorescence ratio; hits give low values; zero means no signal rise above baseline; fluorescence ratio (Tl flux) at 10 µM; actives 21% (n = 1,600); AID 588366;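 active means mean of duplicate thallium-flux fluorescence ratios in parental host cells more than 5 SD below the buffer control mean, cut at about 0.38 in these data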;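 further: ratio is peak minus minimum fluorescence divided by baseline fluorescence; actives read low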
KCNQ1 ephys val = human KCNQ1 inhibition validated by electrophysiology; shares compounds with KCNQ1 inh; actives 20% (n = 490); calls only at 10 µM; AID 624120; KCNQ1-CHO cells, automated patch clamp current;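 active means KCNQ1 current drop exceeding 3 SD of negative control wells, seen in both duplicate runs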;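 further: steady state current during a 2 s step from -80 to +40 mV; negative values mean current inhibition and positive values mean potentiation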
KCNQ2 spec = selectivity of KCNQ1 inhibitors: inhibition of rat KCNQ2 channel. shares compounds with KCNQ1 inh. KCNQ2 cells, FluxOR thallium flux fluorescence. inhibition, % at 10 µM. actives 71% (n = 1,600). AID 651746;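 active means mean percent inhibition of the KCNQ2 thallium signal more than 5 SD above the buffer-only control wells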;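 further: KCNQ2 expressed in CHO cells; 0% = buffer control wells and 100% = XE-991 inhibitor control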
KCNQ1 KCNE1 spec = human KCNQ1/KCNE1 inhibition in KCNQ1 specificity screen; AID 652147; inhibition, % at 10 µM; KCNQ1/KCNE1 cells, FluxOR thallium flux fluorescence; actives 77% (n = 1,600); shares compounds with KCNQ1 inh;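 active means mean percent inhibition of duplicate wells above the buffer-only control mean plus 3 SD of those controls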;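 further: 0% = buffer only wells and 100% = XE-991 inhibitor control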
Numbers without * were called inactive; i = inactive; . = no result given; + = active, no number.

SMILES | KCNK9 inh | hERG rescue | Cl transport mod | KCNQ1 act | KCNQ1 inh | KCNK3 inh | KCNQ1 inh valid | CHO KCNQ1 ctr | KCNQ2 spec | KCNQ1 KCNE1 spec | others
COC(=O)CSc1nnc2n(-c3ccc(OC)cc3)c(=O)c3c4c(sc3n12)CCCCC4 | i | -10.3 | -2.66 | i | i | i | . | . | . | .
O=S(=O)(Nc1c(O)ccc2ccccc12)c1ccccc1 | i | -10.6 | . | i | 11* | i | 55.5* | 0.534 | i | 89.5%*
O=C(Nc1nnc(SCc2ccc(Cl)cc2)s1)c1ccco1 | i | -4.7 | . | i | i | i | . | . | . | .
CC(C)CCNC(=O)c1onc(CSc2nc3ccccc3[nH]2)c1C(=O)NCCC(C)C | i | -12.8 | . | i | i | i | . | . | . | .
NC(=O)c1ccc(NC(=O)COC(=O)c2cc3ccccc3cc2O)cc1 | . | . | . | . | . | i | . | . | . | .
Cc1sc2c(c1C)CN(CCN1CCOCC1)CN2C(=O)c1ccccc1 | i | -8.1 | 0.303 | i | 6* | i | 0.0 | 0.47 | i | 37.0%*
O=C(c1cc(C2CC2)nn1-c1ccccc1)N1CCN(c2ccccn2)CC1 | . | . | . | . | . | i | . | . | . | .
COc1ccc(NC(=O)c2cccc(S(=O)(=O)NCc3ccco3)c2)c(OC)c1 | i | -2.6 | . | i | i | i | . | . | . | .
COc1ccc(C2CC(=O)c3cnc(N4CCN(Cc5ccccc5)CC4)nc3C2)cc1 (stereo not drawn) | i | -6.3 | -1.06 | i | 6* | i | 67.5* | 0.42 | 102.0%* | 105.0%*
O=S(=O)(Nc1ccc(-n2cccc2)cc1)c1ccc(Cl)c(Cl)c1 | i | -12.5 | -1.32 | i | 10* | i | 105.5* | 0.422 | 117.3%* | 162.5%* | KCNQ1 ephys val=i
O=C(CC1C(=O)N(c2ccccc2)C(=S)N1c1ccccc1)c1ccc(Br)cc1 (stereo not drawn) | i | -15.5 | 0.201 | i | 6* | i | 65.0* | 0.44 | 97.0%* | 68.5%*
Cc1onc(-c2ccccc2)c1-c1nnc(-c2ccccc2C(F)(F)F)o1 | i | -6.6 | -0.329 | i | i | i | . | . | . | .
CCOc1ccc2ccccc2c1C1NC(=O)NC(C)=C1C(=O)OCCOC (stereo not drawn) | i | -7.7 | . | i | i | i | . | . | . | .
Cc1c(Nc2cc(N3CCOCC3)c3nonc3c2[N+](=O)[O-])c(=O)n(-c2ccccc2)n1C | i | -7.3 | 0.284 | i | i | . | . | . | . | .
O=C(Nc1ccc(Oc2ccc3ccccc3c2)cc1)c1ccco1 | i | -22.9 | -2.89 | i | 14* | i | 150.5* | 0.354* | i | 186.0%*
CCOC(=O)C1=C(C)N=c2s/c(=C\c3ccc(O)c([N+](=O)[O-])c3)c(=O)n2C1c1ccccc1OC (stereo not drawn) | i | -3.1 | . | i | 18* | i | 143.5* | 0.301* | 109.0%* | +
O=C(COC(=O)CCS(=O)(=O)c1ccccc1)Nc1ccc(N2CCCCC2)cc1 | . | . | . | . | . | i | . | . | . | .
CCOC(=O)c1cnc(SC)nc1Oc1cccc(NS(=O)(=O)c2ccccc2)c1 | i | -15.7 | . | i | 7* | i | 56.5* | 0.448 | 93.0%* | 49.5%*
CN(Cc1cccnc1)C(=O)c1cc(COc2ccc3c(c2)CCCC3)on1 | i | -20.8 | . | i | 7* | i | 115.0* | 0.438 | 81.0%* | 45.5%* | KCNQ1 ephys val=i
CN(C)S(=O)(=O)c1cccc(NC(=O)CCc2nc3cc(S(=O)(=O)N4CCOCC4)ccc3n2C)c1 | i | -10.9 | . | i | i | i | . | . | . | .
COc1ccc(-c2ccc(SCC(=O)c3cccs3)nn2)cc1OC | i | -9.8 | -0.929 | i | i | i | . | . | . | .
COc1ccccc1C(=O)NC(=S)Nc1ccccc1N1CCCC1 | i | -9.1 | . | i | i | i | . | . | . | .
COc1ccc(N(CC(O)Cn2c3ccccc3c3ccccc32)S(=O)(=O)c2ccccc2)cc1 (stereo not drawn) | -7.49* | -8.4 | 1.15 | i | 11* | i | 107.0* | 0.474 | i | 148.5%* | KCNQ1 ephys val=i
Nc1nc(-c2ccc([N+](=O)[O-])cc2)cc(=O)[nH]1 | . | . | . | . | . | i | . | . | . | .
COc1ccccc1CC(Cc1nc2ccccc2[nH]1)c1nc2ccccc2[nH]1 (stereo not drawn) | i | -17.7 | -0.693 | i | 8* | i | 47.0* | 0.418 | 68.7%* | 46.5%*
SMILES | KCNK9 inh | hERG rescue | Cl transport mod | KCNQ1 act | KCNQ1 inh | KCNK3 inh | KCNQ1 inh valid | CHO KCNQ1 ctr | KCNQ2 spec | KCNQ1 KCNE1 spec | others
N#CC1=C(N)NC(SCc2ccc(Cl)cc2)=C(C#N)C12CCCCC2 | i | -17.8 | -1.84 | i | 16* | i | 151.0* | 0.376* | 121.3%* | 185.0%*
Cc1ccccc1C(=O)Nc1ccc2c(C#N)c3nc4ccccc4nc3n2c1 | i | -11.7 | 0.491 | i | 8* | i | 32.0* | 0.517 | 63.7%* | i
Cc1ccc(CNC(=O)C2(S(=O)(=O)c3ccccc3)CC=CC2)cc1 | i | -3.6 | . | i | i | i | . | . | . | .
Cn1nc(-c2ccccc2)cc1NC(=O)Nc1ccc(C(C)(C)C)cc1 | i | -8.4 | 0.988 | i | 9* | i | 72.0* | 0.483 | i | 42.5%*
CCC1(C)Cc2ccccc2-c2nc(-c3ccccc3)oc(=O)c21 (stereo not drawn) | i | -13.0 | . | i | 8* | i | 92.5* | 0.491 | 102.3%* | 104.5%* | KCNQ1 ephys val=i
COC(=O)c1ccnc(SCC(=O)c2ccccc2)c1 | i | -13.7 | -0.328 | i | i | i | . | . | . | .
CCCNC(=O)c1ccc2c(c1)nc(C)n2-c1cccc(Cl)c1 | i | -8.3 | . | i | i | i | . | . | . | .
O=C(c1ccc2c3n(nc2c1)-c1ccccc1CO3)N1CCOCC1 | i | -6.0 | -1.72 | i | i | i | . | . | . | .
Cc1ccc(NC(=O)c2cccc(C(=O)Nc3ccc(C)c(C)c3)n2)cc1C | i | -12.2 | . | i | 8* | i | 0.0 | 0.443 | 103.7%* | 36.0%*
